The text below walks through data of ChEMBL document CHEMBL3352356, “N-tetradecylcarbamyl lipopeptides as novel agonists for Toll-like receptor 2” (J Med Chem, 2014).

Activity calls are given as the source filed them. The calls are words filed in the database; no cut-off is given here.

One assay deals with D1. As to the kind of experiment: Immunostimulatory activity in C57BL/6 (H-2b) mouse D1 cells assessed as increase in IL-12p40 secretion at 30 pM to 30 nM after 24 hrs by ELISA/DC maturation assay. Type of assay: functional, cell-based. An outline of the steps:
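Cells were D1, a growth factor-dependent immature spleen-derived dendritic cell line from C57BL/6 (H-2b) mice. Compounds were titrated at 4 concentrations in complete IMDM, with about 40.000 cells per well. After 24 hours at 37°C, supernatant IL-12p40 was measured by ELISA. Assays were run in triplicate, with standard deviation shown.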

The target in assay [1] is Toll-like receptor 2 (Homo sapiens) (UniProt O60603). The assay can be described thus: Activation of human TLR2 expressed in HEK293 cells assessed as IL-8 secretion after 48 hrs by ELISA.
Chain of Toll-like receptor 2 (Homo sapiens) (O60603 whole entry): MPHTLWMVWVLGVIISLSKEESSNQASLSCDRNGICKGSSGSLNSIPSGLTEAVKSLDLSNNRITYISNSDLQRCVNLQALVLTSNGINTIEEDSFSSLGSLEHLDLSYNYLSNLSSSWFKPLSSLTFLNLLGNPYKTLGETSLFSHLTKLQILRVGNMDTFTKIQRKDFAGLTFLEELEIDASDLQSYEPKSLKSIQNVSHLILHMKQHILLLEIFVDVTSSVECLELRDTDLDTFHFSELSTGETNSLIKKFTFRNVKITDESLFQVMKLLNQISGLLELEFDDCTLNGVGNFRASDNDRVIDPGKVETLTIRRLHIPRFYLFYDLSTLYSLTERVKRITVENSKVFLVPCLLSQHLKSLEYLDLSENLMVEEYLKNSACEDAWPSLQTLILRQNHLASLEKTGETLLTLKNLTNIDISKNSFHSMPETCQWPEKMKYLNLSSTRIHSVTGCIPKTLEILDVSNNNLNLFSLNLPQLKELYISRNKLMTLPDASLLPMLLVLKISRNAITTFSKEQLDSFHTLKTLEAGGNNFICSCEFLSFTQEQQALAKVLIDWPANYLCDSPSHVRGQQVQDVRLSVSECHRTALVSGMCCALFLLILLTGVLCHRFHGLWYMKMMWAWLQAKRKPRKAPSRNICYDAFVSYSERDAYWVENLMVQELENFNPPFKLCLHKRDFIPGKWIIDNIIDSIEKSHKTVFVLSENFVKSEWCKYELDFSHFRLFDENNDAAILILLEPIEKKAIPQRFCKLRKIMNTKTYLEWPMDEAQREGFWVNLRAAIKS
For assay [2] the target is unchanged. The assay can be described thus: Activation of human TLR2 expressed in HEK293 cells assessed as IL-8 secretion at 30 to 300 nM after 48 hrs by ELISA.

`C#CC[C@H](NC(=O)[C@H](CSCC(COC(=O)CCCCCCCCCCCCCCC)OC(=O)CCCCCCCCCCCCCCC)NC(=O)NCCCCCCCCCCCCCC)C(=O)N[C@@H](CCCCN)C(=O)N[C@@H](CCCCN)C(=O)N[C@@H](CCCCN)C(=O)N[C@@H](CCCCN)C(N)=O` (mixture of isomers): in the assay on D1, the result was Active. The Activity entry in assay [1] was “Dose-dependent effect”.
For `C=CC[C@@H](NC(=O)[C@H](CSCC(COC(=O)CCCCCCCCCCCCCCC)OC(=O)CCCCCCCCCCCCCCC)NC(=O)NCCCCCCCCCCCCCC)C(=O)N[C@@H](CCCCN)C(=O)N[C@@H](CCCCN)C(=O)N[C@@H](CCCCN)C(=O)N[C@@H](CCCCN)C(N)=O` (mixture of isomers), the outcome in assay [2] was inactive.
With `C=CC[C@H](NC(=O)[C@H](CSCC(COC(=O)CCCCCCCCCCCCCCC)OC(=O)CCCCCCCCCCCCCCC)NC(=O)NCCCCCCCCCCCCCC)C(=O)N[C@@H](CCCCN)C(=O)N[C@@H](CCCCN)C(=O)N[C@@H](CCCCN)C(=O)N[C@@H](CCCCN)C(N)=O` (mixture of isomers), in the assay on D1, the result was Active. Further, in assay [1], the Activity result is “Dose-dependent effect”.
Turning to `CCCCCCCCCCCCCCCC(=O)OCC(CSC[C@H](NC(=O)NCCCCCCCCCCCCCC)C(=O)NCC(=O)N[C@@H](CCCCN)C(=O)N[C@@H](CCCCN)C(=O)N[C@@H](CCCCN)C(=O)N[C@@H](CCCCN)C(N)=O)OC(=O)CCCCCCCCCCCCCCC` (mixture of isomers), the Activity result in assay [1] was “Dose-dependent effect”.
On to `CCCCCCCCCCCCCCCC(=O)OCC(CSC[C@H](NC(=O)NCCCCCCCCCCCCCC)C(=O)NCCC(=O)N[C@@H](CCCCN)C(=O)N[C@@H](CCCCN)C(=O)N[C@@H](CCCCN)C(=O)N[C@@H](CCCCN)C(N)=O)OC(=O)CCCCCCCCCCCCCCC` (mixture of isomers), for which, in the assay with D1, the outcome was inactive. Besides, the Activity entry in assay [1] was “Dose-dependent effect”.
As for `CCCCCCCCCCCCCCCC(=O)OCC(CSC[C@H](NC(=O)NCCCCCCCCCCCCCC)C(=O)NC[C@H](CCCCN)C(=O)N[C@@H](CCCCN)C(=O)N[C@@H](CCCCN)C(=O)N[C@@H](CCCCN)C(=O)N[C@@H](CCCCN)C(N)=O)OC(=O)CCCCCCCCCCCCCCC` (mixture of isomers), the result (with D1; in assay [2]) was inactive.
Turning to `CCCCCCCCCCCCCCCC(=O)OCC(CSC[C@H](NC(=O)NCCCCCCCCCCCCCC)C(=O)N[C@@H](C)C(=O)N[C@@H](CCCCN)C(=O)N[C@@H](CCCCN)C(=O)N[C@@H](CCCCN)C(=O)N[C@@H](CCCCN)C(N)=O)OC(=O)CCCCCCCCCCCCCCC` (mixture of isomers), the Activity entry in assay [1] is “Dose-dependent effect”.
For `CCCCCCCCCCCCCCCC(=O)OCC(CSC[C@H](NC(=O)NCCCCCCCCCCCCCC)C(=O)N[C@@H](CC#N)C(=O)N[C@@H](CCCCN)C(=O)N[C@@H](CCCCN)C(=O)N[C@@H](CCCCN)C(=O)N[C@@H](CCCCN)C(N)=O)OC(=O)CCCCCCCCCCCCCCC` (mixture of isomers), the outcome in the assay on D1 was Active. Besides, the Activity entry in assay [1] is “Dose-dependent effect”.
For `CCCCCCCCCCCCCCCC(=O)OCC(CSC[C@H](NC(=O)NCCCCCCCCCCCCCC)C(=O)N[C@@H](CC(N)=O)C(=O)N[C@@H](CCCCN)C(=O)N[C@@H](CCCCN)C(=O)N[C@@H](CCCCN)C(=O)N[C@@H](CCCCN)C(N)=O)OC(=O)CCCCCCCCCCCCCCC` (mixture of isomers) the same measures were “Active” and “Dose-dependent effect”.
For `CCCCCCCCCCCCCCCC(=O)OCC(CSC[C@H](NC(=O)NCCCCCCCCCCCCCC)C(=O)N[C@@H](CC)C(=O)N[C@@H](CCCCN)C(=O)N[C@@H](CCCCN)C(=O)N[C@@H](CCCCN)C(=O)N[C@@H](CCCCN)C(N)=O)OC(=O)CCCCCCCCCCCCCCC` (mixture of isomers) the same measures were “Active” and “Dose-dependent effect”.
Consider `CCCCCCCCCCCCCCCC(=O)OCC(CSC[C@H](NC(=O)NCCCCCCCCCCCCCC)C(=O)N[C@@H](CCC)C(=O)N[C@@H](CCCCN)C(=O)N[C@@H](CCCCN)C(=O)N[C@@H](CCCCN)C(=O)N[C@@H](CCCCN)C(N)=O)OC(=O)CCCCCCCCCCCCCCC` (mixture of isomers), for which the result with D1 was Active. Besides, the Activity result in assay [1] is “Dose-dependent effect”.
With `CCCCCCCCCCCCCCCC(=O)OCC(CSC[C@H](NC(=O)NCCCCCCCCCCCCCC)C(=O)N[C@@H](CCCC)C(=O)N[C@@H](CCCCN)C(=O)N[C@@H](CCCCN)C(=O)N[C@@H](CCCCN)C(=O)N[C@@H](CCCCN)C(N)=O)OC(=O)CCCCCCCCCCCCCCC` (mixture of isomers), the outcome in the assay on D1 was Active. In assay [1], the Activity entry is “Dose-dependent effect”.
For `CCCCCCCCCCCCCCCC(=O)OCC(CSC[C@H](NC(=O)NCCCCCCCCCCCCCC)C(=O)N[C@@H](CCN)C(=O)N[C@@H](CCCCN)C(=O)N[C@@H](CCCCN)C(=O)N[C@@H](CCCCN)C(=O)N[C@@H](CCCCN)C(N)=O)OC(=O)CCCCCCCCCCCCCCC` (mixture of isomers) the same measures were “Active” and “Dose-dependent effect”.
For `CCCCCCCCCCCCCCCC(=O)OCC(CSC[C@H](NC(=O)NCCCCCCCCCCCCCC)C(=O)N[C@@H](CN)C(=O)N[C@@H](CCCCN)C(=O)N[C@@H](CCCCN)C(=O)N[C@@H](CCCCN)C(=O)N[C@@H](CCCCN)C(N)=O)OC(=O)CCCCCCCCCCCCCCC` (mixture of isomers) the same measures were “inactive” and “Dose-dependent effect”.
Consider `CCCCCCCCCCCCCCCC(=O)OCC(CSC[C@H](NC(=O)NCCCCCCCCCCCCCC)C(=O)N[C@@H](CO)C(=O)N[C@@H](CCCCN)C(=O)N[C@@H](CCCCN)C(=O)N[C@@H](CCCCN)C(=O)N[C@@H](CCCCN)C(N)=O)OC(=O)CCCCCCCCCCCCCCC` (mixture of isomers), for which the outcome with D1 was Active. Moreover, in assay [1], the Activity result is “Dose-dependent effect”.
With `CCCCCCCCCCCCCCCC(=O)OCC(CSC[C@H](NC(=O)NCCCCCCCCCCCCCC)C(=O)N[C@@H](CS)C(=O)N[C@@H](CCCCN)C(=O)N[C@@H](CCCCN)C(=O)N[C@@H](CCCCN)C(=O)N[C@@H](CCCCN)C(N)=O)OC(=O)CCCCCCCCCCCCCCC` (mixture of isomers), the outcome (in the assay with D1; in assay [2]) was inactive.
With `CCCCCCCCCCCCCCCC(=O)OCC(CSC[C@H](NC(=O)NCCCCCCCCCCCCCC)C(=O)N[C@@H](Cc1ccc2ccccc2c1)C(=O)N[C@@H](CCCCN)C(=O)N[C@@H](CCCCN)C(=O)N[C@@H](CCCCN)C(=O)N[C@@H](CCCCN)C(N)=O)OC(=O)CCCCCCCCCCCCCCC` (mixture of isomers), the outcome (in the assay with D1; in assay [2]) was inactive.
`CCCCCCCCCCCCCCCC(=O)OCC(CSC[C@H](NC(=O)NCCCCCCCCCCCCCC)C(=O)N[C@@H](Cc1ccccc1)C(=O)N[C@@H](CCCCN)C(=O)N[C@@H](CCCCN)C(=O)N[C@@H](CCCCN)C(=O)N[C@@H](CCCCN)C(N)=O)OC(=O)CCCCCCCCCCCCCCC` (mixture of isomers): the outcome in the assay with D1 was inactive. Also, the Activity entry in assay [1] is “Dose-dependent effect”.
The like results for `CCCCCCCCCCCCCCCC(=O)OCC(CSC[C@H](NC(=O)NCCCCCCCCCCCCCC)C(=O)N[C@@H](Cc1cccs1)C(=O)N[C@@H](CCCCN)C(=O)N[C@@H](CCCCN)C(=O)N[C@@H](CCCCN)C(=O)N[C@@H](CCCCN)C(N)=O)OC(=O)CCCCCCCCCCCCCCC` (mixture of isomers) were, in that order, “inactive” and “Dose-dependent effect”.
The like results for `CCCCCCCCCCCCCCCC(=O)OCC(CSC[C@H](NC(=O)NCCCCCCCCCCCCCC)C(=O)N[C@H](C(=O)N[C@@H](CCCCN)C(=O)N[C@@H](CCCCN)C(=O)N[C@@H](CCCCN)C(=O)N[C@@H](CCCCN)C(N)=O)C(C)(C)S)OC(=O)CCCCCCCCCCCCCCC` (mixture of isomers) were, in that order, “inactive” and “Dose-dependent effect”.
Regarding `CCCCCCCCCCCCCCCC(=O)OCC(CSC[C@H](NC(=O)NCCCCCCCCCCCCCC)C(=O)N[C@H](C(=O)N[C@@H](CCCCN)C(=O)N[C@@H](CCCCN)C(=O)N[C@@H](CCCCN)C(=O)N[C@@H](CCCCN)C(N)=O)c1cccs1)OC(=O)CCCCCCCCCCCCCCC` (mixture of isomers), the Activity result in assay [1] was “Dose-dependent effect”.
On to `CCCCCCCCCCCCCCCC(=O)OCC(CSC[C@H](NC(=O)NCCCCCCCCCCCCCC)C(=O)N[C@H](CS)C(=O)N[C@@H](CCCCN)C(=O)N[C@@H](CCCCN)C(=O)N[C@@H](CCCCN)C(=O)N[C@@H](CCCCN)C(N)=O)OC(=O)CCCCCCCCCCCCCCC` (mixture of isomers), for which the outcome (in the assay on D1; in assay [2]) was inactive.
